# High-throughput results as filed in PubChem.
# Only some compounds are listed: those with a hit (about 1.2% of all), similar ones and a draw of the others.
# TNAP inh no acc = human TNAP enzyme inhibitors, primary screen, biochemical, luminescent, no phosphate acceptor, uHTS; purified TNAP, CDP-star luminescence, 30 min; inhibition, % at 20 µM; 200,000 tested, 0.26% active;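 active means tissue-nonspecific alkaline phosphatase inhibition above about 50% at 20 µM in the single-dose screen, limit read from the data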;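 further: 0% = DMSO negative control and 100% = EDTA positive control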
# Target sequence (P05186 whole entry, looked up): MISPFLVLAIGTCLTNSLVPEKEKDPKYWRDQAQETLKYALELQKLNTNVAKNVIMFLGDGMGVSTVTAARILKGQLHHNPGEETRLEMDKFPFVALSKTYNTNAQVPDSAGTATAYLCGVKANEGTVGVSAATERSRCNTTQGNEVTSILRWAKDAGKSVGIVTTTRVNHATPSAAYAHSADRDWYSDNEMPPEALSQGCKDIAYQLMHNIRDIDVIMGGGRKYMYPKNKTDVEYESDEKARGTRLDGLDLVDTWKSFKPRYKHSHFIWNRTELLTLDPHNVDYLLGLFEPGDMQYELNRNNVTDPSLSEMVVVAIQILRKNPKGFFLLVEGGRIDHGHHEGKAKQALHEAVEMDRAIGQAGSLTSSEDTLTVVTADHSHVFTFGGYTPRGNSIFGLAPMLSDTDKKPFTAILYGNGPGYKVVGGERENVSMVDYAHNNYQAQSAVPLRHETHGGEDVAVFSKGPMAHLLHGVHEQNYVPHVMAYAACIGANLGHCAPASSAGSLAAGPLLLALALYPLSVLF
# INS promoter inh = inhibitors of insulin promoter-driven GFP, primary screen, imaging, TRM-6 cells, eGFP reporter, cell count. 130,000 tested, 0.9% active. reporter expression induced with tamoxifen. inhibition, % at 2 µM;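 active means inhibition above the mean plus 3 SD, with well images judged a real hit on visual review, cut at about 60% in these data, passing the limit was not always enough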
# TNAP inh hiacc = human TNAP enzyme inhibitors, primary screen, biochemical, luminescent, high phosphate acceptor level, uHTS. purified TNAP, CDP-star luminescence, 1 M DEA. inhibition, % at 20 µM. 200,000 tested, 0.03% active. AID 1135, 2008;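 active means over 50% inhibition of tissue-nonspecific alkaline phosphatase at 20 µM in the single-dose screen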;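 further: plate controls were DMSO wells for no effect and EDTA-quenched wells as full inhibition for full effect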
# TNAP act hi DEA = TNAP activators at high phosphate acceptor level, primary screen, biochemical, luminescence, uHTS; purified TNAP, CDP-star luminescence, 1 M DEA, 30 min; active compounds read high; 0 = EDTA background, 1 = DMSO-only activity; activation factor at 20 µM; 200,000 tested, under 10 active; AID 1136, 2008;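 active means activation factor at least 2 at 20 µM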
#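 system = human TNAP | amount = enzyme diluted 1/800 final | reagent = 100 µM CDP-star substrate | signal = luminescent substrate turnover signal | dosing = one dose, 20 µM | benchmarks = EDTA negative control, DMSO positive control | measure = activation factor | timing = 30 min reaction, room temperature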
# Efa HMGR inh = inhibitors of E. faecalis class II HMGR, primary screen, biochemical, Enterococcus faecalis | HMG-CoA reductase (Enterococcus faecalis, mvaE) | purified E. faecalis HMGR, NADPH absorbance 340 nm kinetic | inhibition, % at 10 µM | 190,000 tested, 0.41% active | AID 1066, 2008;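 active means inhibition above a set limit, the median over all tested compounds plus 3 SD, cut at about 9.5% in these data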;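 further: enzyme runs in reverse so mevalonate oxidation gives rising NADPH absorbance; 0% = complete reaction with DMSO and 100% = background rate lacking mevalonate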
# An asterisk follows results filed as active; . = not tested or not shown.
SMILES,TNAP inh no acc,INS promoter inh,TNAP inh hiacc,TNAP act hi DEA,Efa HMGR inh
O=C(O)C1CSC(c2ccccc2)N1C(=O)c1ccco1 (stereo unspecified),-20,74*,-5,1.1,-6
O=C(CN(CC1CCCO1)C(=O)CCC(=O)Nc1nccs1)NCc1ccccc1 (stereo unspecified),-11,11,-2,1,5
COc1ccc(/C=N/OCC(=O)N=Nc2c(O)[nH]c3ccc(Br)cc23)cc1,-28,80*,-3,1,-3
Nn1c(SCC(=O)NC(=O)Nc2ccc3c(c2)OCCO3)nnc1C1CC1,-13,-9,-6,1.1,-3
COc1ccc(Cc2nn3c(-c4ccccc4OC)nnc3s2)cc1,59*,-12,-7,1.1,-7
Cc1noc(C)c1C(=O)NC(C)C1CCCO1 (stereo unspecified),-8,89*,-2,1,1
O=C(c1cccs1)n1nc(-c2ccccc2)nc1NCc1ccco1,6,26,-2,1,1
COc1ccc(-c2cc(N3C(=O)Nc4ccccc4N3O)n[nH]2)cc1OC,2,39,4,1,-2
CSc1nnc(C)c(/C=C/NOCc2ccc(Cl)cc2)n1,-6,.,-2,1,-2
CC(C)(C)C1=C(C#N)C(c2ccc3c(c2)OCO3)C(C#N)=C(N)O1 (stereo unspecified),-12,.,-6,1.1,11*
N#C/C(=C\c1cccc(Cl)c1)c1n[nH]c(Cn2cncn2)n1,-6,.,-4,1,5
O=[N+]([O-])c1cc(Cl)cc(C2=NCCN2)c1,-15,79*,-6,1.1,2
CC(O)C(=O)N/N=C/c1ccccc1C(=O)O (stereo unspecified),-9,.,-4,1,13*
CCCc1cc(C(=O)Nc2sc(C)c(CC)c2C#N)no1,-4,70*,0,1,1
Nc1c(-c2ccccc2)n[nH]c1-c1ccccc1,89*,40,-2,1,-1
CCCn1nnc(NC(=O)c2ccc(Br)cc2)n1,-5,79*,1,1,-1
O=C(Nc1ccccc1)c1ccc(S(=O)(=O)N(CCO)CCO)cc1,-6,77*,4,1,-6
CC(=O)Nc1ccc(OCC(O)Cn2c(C)nc3ccccc32)cc1 (stereo unspecified),-5,-8,-3,1,2
CC1=Nc2ccc(C)c3nc(C)cc(c23)N1c1ccc(C)cc1,.,.,.,.,-5
Cc1[nH]nc2c1C(CCc1ccccc1)C(C#N)=C(N)O2 (stereo unspecified),14,.,0,1,27*
CCN(CC)c1nc2ccccc2[nH]1,-3,72*,-4,1,2
CCC(C)NC(=O)c1ccc(-n2c(=S)[nH]c3ccccc3c2=O)cc1 (stereo unspecified),-5,18,3,1,-4
O=C(COC(=O)c1cccc(F)c1)Nc1cccnc1Cl,-4,50,-7,1.1,6
CCc1ccc(NC(=O)CC2C(=O)Nc3c2c(=O)n(C)c(=O)n3C)cc1 (stereo unspecified),-4,-3,-1,1,12*
COc1ccc(/C=N\NC(=S)SCN2C(=O)C3CCC(C)(C2=O)C3(C)C)cc1 (stereo unspecified),.,-17,.,.,1
SMILES,TNAP inh no acc,INS promoter inh,TNAP inh hiacc,TNAP act hi DEA,Efa HMGR inh
Oc1ccc(N=Nc2nc(-c3ccccc3)c(-c3ccccc3)[nH]2)cc1,49,-17,58*,0.4,-9
CCC(C)(C)C(=O)Nc1cc([N+](=O)[O-])ccc1Cl,-20,19,1,1,0
C/C(=N/Nc1ccc(C(=O)O)cc1)c1ccc(O)c(O)c1O,6,-4,8,0.9,11*
COC(=O)N/N=C/c1cn(Cc2ccccc2Cl)c2ccccc12,-10,19,-3,1,-2
Cc1ccc(N(C(=O)c2ccco2)C2C=CS(=O)(=O)C2)cc1 (stereo unspecified),-2,5,-4,1,-3
CCOc1ncccc1C(=O)OCc1ccc(C(=O)OC)cc1,-8,.,2,1,4
Cc1ccc(-c2nnn(CCC(=O)N3CCCCC3C)n2)cc1 (stereo unspecified),-5,71*,-1,1,-1
Cc1nnc(NC(=O)CSc2n[nH]c(-c3ccccc3)n2)s1,59*,.,-4,1,-4
O=C(NNC(=O)c1ccc2ccccc2c1O)c1ccccc1Cl,65*,50,0,1,-2
CCOc1ccc2nc(SCC(=O)NC(=O)C(C)C)sc2c1,-6,100*,-5,1.1,-8
O=C(Nc1n[nH]c(C2CCCCC2)n1)C1CCCCC1,72*,35,-1,1,-1
Cc1ccc(-n2c3nc(=O)[nH]c(=O)c-3cc3c(C)nn(-c4ccccc4)c32)c(C)c1,2,-27,2,1,-1
CC(C)CSC1=NSC2=NC(=O)/C(=C\c3cccs3)C(=N)N12,8,-24,6,0.9,3
N=c1sccn1CC(=O)NC(=O)NC1CCCC1,3,88*,-3,1,-3
COc1cc(/C=C/C(=O)O)cc(S(=O)(=O)NCCCO)c1OC,-11,.,-5,1,-8
Cc1c(Cl)cccc1NC(=O)CCC(=O)N/N=C/c1ccc[nH]1,13,.,4,1,-3
CCCCn1cnc2c([nH]c3ccccc32)c1=O,-10,82*,-4,1,-2
Cc1cccc(-n2cnc3cc(C(=O)N4CCc5ccccc54)ccc32)c1,6,9,-4,1,-3
COc1ccc(CC(=O)OCC(=O)NC(=O)NC23CC4CC(CC(C4)C2)C3)cc1,-17,-19,-6,1.1,-2
O=C(Nc1cccc(C(F)(F)F)c1)c1cccc(NS(=O)(=O)c2ccc(Br)c(C(=O)O)c2)c1,-10,21,-7,1.1,10*
CC[n+]1c(/C=C/c2c[nH]c3ccccc23)ccc2cc(C)ccc21,60*,.,61*,0.4,1
c1coc(CNc2ncnc3nc[nH]c23)c1,-18,-57,-2,1,2
Cc1ccc(CN2CCN(C3CCCC3)C(CCO)C2)s1 (stereo unspecified),-9,.,-7,1.1,1
Clc1ccc(Nc2ncn[nH]2)c(Cl)c1,-19,66*,-4,1,-2
CC(Oc1ccc(Cl)cc1)c1ccnc(N)n1 (stereo unspecified),-7,9,-7,1.1,0
CCN1C(=O)CC(N2CCN(c3ccc(C(=O)c4ccncc4)cc3)CC2)C1=O (stereo unspecified),-6,70*,9,0.9,-2
COc1ccc2[nH]cc(C(=O)CNc3nc(C)cs3)c2c1,56*,-7,-8,1.1,0
CC1CCCCN1C(=O)C12CCC(C)(C(=O)C1)C2(C)C (stereo unspecified),-2,.,-1,1,-4
